Screening results from PubChem.
TRPC4 inh: inhibitors of mouse TRPC4 channel | Q9QUQ5 | HEK293 TRPC4beta/mu-opioid, DAMGO-evoked Fluo4 calcium flux; active compounds read low | B-score at 10 µM | 300,000 tested, 0.39% active;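 active = B-score over 3 SD under the library average, no early fluorescence shift, positive overall ratio signal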
Target sequence (Q9QUQ5 whole entry, looked up): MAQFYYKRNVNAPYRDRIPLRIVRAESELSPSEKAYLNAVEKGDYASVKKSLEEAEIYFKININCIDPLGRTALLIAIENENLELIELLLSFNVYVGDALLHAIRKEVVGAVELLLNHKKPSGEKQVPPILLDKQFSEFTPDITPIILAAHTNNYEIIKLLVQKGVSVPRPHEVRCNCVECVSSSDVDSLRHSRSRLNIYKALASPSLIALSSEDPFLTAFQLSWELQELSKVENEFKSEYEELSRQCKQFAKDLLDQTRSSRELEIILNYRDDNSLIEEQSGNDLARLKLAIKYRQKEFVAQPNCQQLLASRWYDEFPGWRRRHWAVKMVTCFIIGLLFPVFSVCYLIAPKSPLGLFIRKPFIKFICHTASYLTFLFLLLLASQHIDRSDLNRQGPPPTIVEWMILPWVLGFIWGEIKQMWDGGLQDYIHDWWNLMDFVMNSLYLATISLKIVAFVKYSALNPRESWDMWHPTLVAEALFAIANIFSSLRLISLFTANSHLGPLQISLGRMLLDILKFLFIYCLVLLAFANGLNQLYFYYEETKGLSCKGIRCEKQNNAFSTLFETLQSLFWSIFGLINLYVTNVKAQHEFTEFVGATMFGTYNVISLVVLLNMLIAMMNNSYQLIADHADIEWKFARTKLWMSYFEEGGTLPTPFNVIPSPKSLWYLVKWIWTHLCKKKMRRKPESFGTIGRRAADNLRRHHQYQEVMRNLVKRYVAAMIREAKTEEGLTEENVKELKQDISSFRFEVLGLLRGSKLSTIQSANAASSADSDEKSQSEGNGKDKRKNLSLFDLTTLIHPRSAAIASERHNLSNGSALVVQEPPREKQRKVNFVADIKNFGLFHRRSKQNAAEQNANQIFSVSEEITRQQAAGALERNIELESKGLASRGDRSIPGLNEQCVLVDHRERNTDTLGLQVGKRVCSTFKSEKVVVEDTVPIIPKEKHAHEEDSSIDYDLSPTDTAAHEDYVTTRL
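Test system – stable TRPC4beta/mu-opioid receptor HEK293 cells · Probe or stimulus – DAMGO, a submaximal dose followed by a maximal one · Dosing – one concentration per compound · Signal – Fluo4 calcium fluorescence by kinetic imaging, 5 s 1 Hz baseline · Evaluation – per-well B score of integrated baseline-normalized Fluo4 ratio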
TRPC6 inh: inhibitors of mouse TRPC6 channel; HEK293-TRPC6, membrane potential dye, ACh-evoked depolarization; active compounds read low; B-score at 10 µM; 310,000 tested, 1.1% active;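 active = B-score under library mean minus 3 SD, initial fluorescence not abnormally high, positive integrated signal ratio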;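 note: B-score derived from integrated fluorescence ratio over the kinetic read; more negative B-score means stronger inhibition of depolarization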
TRPC4 PAM: allosteric potentiators of mouse TRPC4 channel; Q9QUQ5; HEK293 TRPC4beta/mu-opioid, DAMGO EC20, Fluo-4 Ca2+ flux; active compounds read high; B-score at 10 µM; 310,000 tested, 0.42% active; AID 2227;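 active = B-score of calcium response area above 5 SD of library B-scores, with initial fluorescence ratio within 5 SD of library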
TRPC6 activator: activators of mouse TRPC6 channel | HEK293-TRPC6 membrane potential dye fluorescence; active compounds read high | 310,000 tested, 0.13% active | B-score at 10 µM | AID 2550;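 active = B-score of the integrated fluorescence ratio above library mean plus 3 SD, and starting fluorescence ratio within library mean plus 5 SD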;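 note: higher score means more depolarization so channel activation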
TRPC4 agonist: opens the mouse TRPC4 cation channel; Q9QUQ5; HEK293 TRPC4beta/mu-opioid, Fluo4 calcium fluorescence; active compounds read high; B-score at 10 µM; 310,000 tested, 0.49% active;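 active = B-score above 5 SD of library B-scores, and initial fluorescence ratio not above library mean plus 5 SD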;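 note: positive B-score marks a calcium rise read as TRPC4 activation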
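Material: TRPC4beta and mu-opioid receptor HEK293 stable cells | Incubation: 45 min room-temperature Fluo4 loading, 110 s read | Detection: Kinetic Fluo4 calcium fluorescence | Measure: Integrated baseline-normalised fluorescence ratio, converted to per-well B score | Benchmarks: Low control buffer alone, high control maximal DAMGO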
Of the large screens only hits and unclear results are named; the others gave an inactive call. Only some compounds are listed: those with a hit (about 2.3% of all), similar ones and a draw of the others.

CCN1CCN(c2ccc(S(=O)(=O)N3CCCCC3)cc2NC(=O)Cc2ccc(Cl)c(Cl)c2)CC1	TRPC4 agonist 43
Cc1cc(C)c(OCCOCCN2CCN(C)CC2)c(Cl)c1	none
C=CCNC(=S)/N=c1/ccccn1CCC	none
Cc1cc(C(=O)NC2CCCCC2C)c2ccccc2n1 (stereo unspecified)	none
CN(C)/C=C1\C(=O)N(c2ccc([N+](=O)[O-])cc2)N=C1c1ccccc1	TRPC4 inh -6, TRPC4 agonist 47
CCOC(=O)Cn1c(=O)oc2cc(S(=O)(=O)N3CCC(N4CCCCC4)CC3)ccc21	TRPC4 PAM 11
CCOc1ncccc1C(=O)NCc1ccccc1	none
CN1C(C(=O)Nc2cccc(O)c2)=CC(c2ccco2)=NS1(=O)=O	none
NC(=O)c1nsc(C(=O)N(Cc2ccco2)C(C(=O)NCc2ccccc2)c2ccc(O)cc2)c1N (stereo unspecified)	TRPC4 inh -8
Cc1ccc(-n2c(SCC(=O)NCc3ccco3)nc3c(sc4ccccc43)c2=O)cc1	none
CCCCCCCNC(=O)COc1ccc2c(c1)C(=O)CC(C)(C)O2	TRPC4 inh -5
OCCC1CN(Cc2cccn2-c2cccnc2)CCN1Cc1ccccc1 (stereo unspecified)	none
CCN(CC)CCOC(=O)C1(c2ccc(OC)c(OC)c2)CCCC1	none
CCCc1ccc(OCc2ccc(C(=O)N3CCSCC3)o2)cc1	TRPC4 PAM 20
Cc1ccsc1C(=O)NC1CCCN(Cc2ccc(Cl)cc2)C1 (stereo unspecified)	TRPC4 agonist 75
Cn1c(-c2ccccc2)cnc1NCc1ccccc1	TRPC4 inh -6
CCOC(=O)N1CCC(NC(=O)CS(=O)Cc2nc(-c3ccccc3C)oc2C)CC1 (stereo unspecified)	TRPC4 PAM 13
CCCNCc1cc(Br)ccc1OCC(=O)NCCc1ccccc1	TRPC4 inh -6
COc1ccccc1N1CCN(c2cc(N3CCCC3)nc(C)n2)CC1	none
COc1ccc(CCNC2CCC(c3ccccc3)CC2)cc1 (stereo unspecified)	TRPC4 agonist 104
O=C(CN1C2=NCCN2c2ccccc21)c1ccc2c(c1)OCO2	none
Cc1ccc(C(CNS(=O)(=O)c2ccc([N+](=O)[O-])cc2)N2CCN(C)CC2)cc1 (stereo unspecified)	TRPC4 inh -6
Cc1cc(Cl)cc(Cl)c1OCCCCN(C)C	TRPC4 PAM 36
CN1CCN(C2=Nc3cc(F)ccc3Cc3ccccc32)CC1	TRPC6 inh -5.2
Cc1csc2c(N3CCN(C(=O)Nc4ccc(Cl)c(Cl)c4)CC3)ncnc12	TRPC4 agonist 91
Cc1nonc1OCCN1CCN(c2ccccc2[N+](=O)[O-])CC1	none
COc1cc(/C=C2\SC(N3CCC(C)CC3)=NC2=O)ccc1O	TRPC4 inh -6
Cc1[nH]n2c(=O)cc(-c3ccc([N+](=O)[O-])cc3)nc2c1-c1ccccc1	TRPC4 inh -5
CCN(CC)CCn1c2c(c(SCC(=O)NCc3ccccc3)nc1=O)CCC2	none
CC(C)NC(=O)COc1ccc2c(c1)C(=O)CC(C)(C)O2	none
COc1ccccc1CNCC(c1ccccc1)c1ccccc1	TRPC4 inh -6
Cc1nn2c(N3CCN(C)CC3)c3c(nc2c1-c1ccccc1)CCCC3	TRPC4 PAM 28
Cc1ccc(CNc2ccc3c(c2)ncn3C(C)C)cc1	TRPC4 agonist 45
CSCC[C@H](NC(=O)Nc1cccc(Br)c1)C(=O)O	none
CN1CCN(NC(=O)c2cccc(Br)c2)CC1	TRPC4 PAM 19
Oc1ccc(/C=N/NC(=S)Nc2cccnc2)c(O)c1O	none
COc1ccc(-c2cc(C(=O)NCC(c3ccccc3)N(C)C)c3ccccc3n2)cc1OC (stereo unspecified)	TRPC4 agonist 90
CNC(=S)N/N=C/c1c2ccccc2c(Cl)c2ccccc12	none
Cc1nc(=S)c2ccccc2[nH]1	none
OC(C#CCN1CCCCC1)c1ccccc1 (stereo unspecified)	none
Cc1ccc(-n2c(SCC(=O)O)nc3sc4c(c3c2=O)C(C)CCC4)cc1 (stereo unspecified)	TRPC4 PAM 11
Brc1ccc(CN2C3=NCCCN3c3ccccc32)cc1	TRPC4 inh -7
Cc1ccc(C(=O)NC(C)(COc2nonc2C)COc2nonc2C)cc1	none
Cc1ccc(NC(=O)CN2CCc3ccccc3C2)cc1S(=O)(=O)N1CCOCC1	TRPC4 inh -9, TRPC4 agonist 70
COc1cc(NC(=O)CCCNC(=O)c2ccc(Cl)cc2)cc(OC)c1OC	none
CCC(C)(C)NC(=O)C(c1sccc1C)N(Cc1ccco1)C(=O)c1csnn1 (stereo unspecified)	TRPC6 inh -5.8
CSCC[C@H](NC(=O)N1CCn2c1nc1ccccc12)C(=O)NCc1ccc(C)cc1	TRPC4 PAM 43
COCCCNCCCCOc1c(Cl)cc(C)cc1Br	none
OC(COc1ccccc1)CN1C2=NCCCN2c2ccccc21 (stereo unspecified)	TRPC4 inh -5
CCOC(=O)c1ccc(NC(=O)c2c(Cl)cc(C)nc2C)cc1	none
O=C(CS(=O)(=O)c1c[nH]c2ccccc12)N1CCCCCC1	none
COc1cc(CO)ccc1OCc1nnnn1-c1ccc(C)cc1	none
CN(C)CCN(C(=O)c1cc(Cl)sc1Cl)c1nc2ccc(F)cc2s1	none
CCOc1cc(CNCc2ccccc2)ccc1OCc1ccc(Cl)cc1	none
C(=N\N(Cc1ccccc1)c1ccccc1)/c1cccnc1	TRPC4 inh -6
CCn1c2ccccc2c2cc(CNCCCN3CCOCC3)ccc21	TRPC6 inh -6.26
O=C(Nc1ccccc1N1CCCC1)c1cc2ccccc2o1	none
Cc1ccc(C2(O)CN(c3ccccc3)C3=[N+]2CCS3)cc1 (stereo unspecified)	TRPC4 inh -7, TRPC4 agonist 43
CCOC(=O)C(CCCCOc1cccc(CC)c1)C(=O)OCC	none
Cc1nc2ncnn2c(C)c1Cc1cccc(C(F)(F)F)c1	none
Cc1ccc2[nH]c(C)c(CCN(Cc3cccnc3)C(=S)NC(C)(C)C)c2c1	TRPC4 PAM 16
Cc1cccc(NC(=S)NCC(c2cccnc2)N(C)C)c1 (stereo unspecified)	TRPC4 agonist 103
COCCNS(=O)(=O)c1cc2[nH]c3c(c2cc1C)C(=O)CC(C)(C)C3	none
CS(=O)(=O)N1CCN(c2ccc(NC(=O)c3cc4ccccc4o3)cc2)CC1	none
